The values that follow come from ChEMBL document CHEMBL1926530, “Novel pyrazolo[1,5-a]pyridines as p110α-selective PI3 kinase inhibitors: Exploring the benzenesulfonohydrazide SAR” (Bioorg Med Chem, 2012).

pIC50: −log10 of the molar value.

For data set [1], the target named is Phosphatidylinositol 4,5-bisphosphate 3-kinase catalytic subunit alpha isoform (Homo sapiens, UniProt P42336). The experiment in a line: Inhibition of recombinant PI3K p110alpha using L-alpha-phosphatidylinositol as substrate and [gamma33P]ATP after 60 mins by thin layer chromatographic technique. An outline of the steps:
(§1)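 In-house recombinant enzyme (0.1 µg) with L-α-phosphatidylinositol in 40 mM Tris-HCl pH 7.4, 200 mM NaCl, 1 mM EDTA; DMSO 1% final. Started with 5 mM MgCl₂, 100 µM ATP plus [γ-³³P]ATP; 1 h at room temperature, stopped with 1 M HCl. Lipids extracted, separated by TLC, phosphorimaged. Nine inhibitor concentrations; two experiments, IC50 averaged.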

Data set [2] addresses T1, Phosphatidylinositol 4,5-bisphosphate 3-kinase catalytic subunit delta isoform (Homo sapiens, UniProt O00329).
T1 sequence (O00329 whole entry): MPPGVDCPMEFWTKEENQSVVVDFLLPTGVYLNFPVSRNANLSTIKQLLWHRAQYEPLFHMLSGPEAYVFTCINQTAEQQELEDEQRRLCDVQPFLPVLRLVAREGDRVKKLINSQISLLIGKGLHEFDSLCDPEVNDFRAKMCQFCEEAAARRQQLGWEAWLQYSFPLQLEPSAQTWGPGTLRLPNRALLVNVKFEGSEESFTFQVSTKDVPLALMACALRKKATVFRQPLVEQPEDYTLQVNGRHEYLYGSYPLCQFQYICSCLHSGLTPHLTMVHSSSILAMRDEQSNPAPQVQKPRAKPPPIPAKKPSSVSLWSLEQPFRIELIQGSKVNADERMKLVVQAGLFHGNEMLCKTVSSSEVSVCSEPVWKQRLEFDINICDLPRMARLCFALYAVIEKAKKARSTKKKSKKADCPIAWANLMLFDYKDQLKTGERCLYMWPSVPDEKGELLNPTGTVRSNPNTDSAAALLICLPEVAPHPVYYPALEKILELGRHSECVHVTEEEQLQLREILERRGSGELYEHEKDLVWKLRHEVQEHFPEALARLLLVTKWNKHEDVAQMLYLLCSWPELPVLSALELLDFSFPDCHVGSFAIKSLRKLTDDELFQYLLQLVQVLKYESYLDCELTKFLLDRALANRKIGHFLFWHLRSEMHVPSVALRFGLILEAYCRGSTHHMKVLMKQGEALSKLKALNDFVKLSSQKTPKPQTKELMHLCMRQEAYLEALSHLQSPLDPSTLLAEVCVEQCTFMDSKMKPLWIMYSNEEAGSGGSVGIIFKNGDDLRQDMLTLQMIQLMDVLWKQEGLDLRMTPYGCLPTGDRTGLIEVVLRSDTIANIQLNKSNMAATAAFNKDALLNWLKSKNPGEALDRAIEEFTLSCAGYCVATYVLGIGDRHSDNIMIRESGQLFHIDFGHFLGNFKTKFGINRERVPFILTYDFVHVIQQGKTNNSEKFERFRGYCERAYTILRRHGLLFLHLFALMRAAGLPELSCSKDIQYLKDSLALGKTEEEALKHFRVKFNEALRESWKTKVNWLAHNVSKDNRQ
The experiment in a line: Inhibition of recombinant PI3K p110delta using L-alpha-phosphatidylinositol as substrate and [gamma33P]ATP after 60 mins by thin layer chromatographic technique. An outline of the steps:
as §1

The nature of data set [3]: Cytotoxicity against human NZOV9 cells harboring PI3K p110alpha Y1021C mutant assessed as inhibition of [3H]thymidine incorporation measured after 5 days. Format: functional, cell-based. Put shortly:
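Early-passage lines grown in α-MEM with insulin, transferrin, selenite and 5% FBS. Wells seeded with 1000 cells; inhibitor in dilution steps up to a maximum of 20. Five days under 5% O₂/5% CO₂/90% N₂, ³H-thymidine added for the last 6 h. Duplicates per dose; fit y = y₀ + ae^−bx; IC50 = 50% reduction in incorporation.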

In data set [4] the target is Phosphatidylinositol 4,5-bisphosphate 3-kinase catalytic subunit alpha isoform (Homo sapiens, UniProt P42336, E545K). Nature of the data set: Inhibition of recombinant PI3K p110alpha E545K mutant using L-alpha-phosphatidylinositol as substrate and [gamma33P]ATP after 60 mins by thin layer chromatographic technique.
The target in data set [5] is T2, Phosphatidylinositol 4,5-bisphosphate 3-kinase catalytic subunit alpha isoform (Homo sapiens, UniProt P42336, H1047R). Nature of the data set: Inhibition of recombinant PI3K p110alpha H1047R mutant using L-alpha-phosphatidylinositol as substrate and [gamma33P]ATP after 60 mins by thin layer chromatographic technique.
A short description of data set [6]: Inhibition of DNA-PK.
The target in data set [7] is Phosphatidylinositol 4,5-bisphosphate 3-kinase catalytic subunit gamma isoform (Homo sapiens, UniProt P48736). Nature of the data set: Inhibition of PI3K p110gamma.
The target in data set [8] is Mitogen-activated protein kinase 14 (Homo sapiens) (UniProt Q16539). Nature of the data set: Inhibition of p38alpha assessed as residual activity at 1 uM.
Data set [9] deals with Ribosomal protein S6 kinase alpha-1 (Homo sapiens) (UniProt Q15418). Nature of the data set: Inhibition of RSK1 assessed as residual activity at 1 uM.
Data set [10] has the same target. Nature of the data set: Inhibition of RSK1 assessed as residual activity at 10 uM.
Data set [11] addresses Misshapen-like kinase 1 (Homo sapiens) (UniProt Q8N4C8). Nature of the data set: Inhibition of MINK1 assessed as residual activity at 1 uM.
For data set [12] the target is unchanged. The experiment in a line: Inhibition of MINK1 assessed as residual activity at 10 uM.
The target in data set [13] is T2, Phosphatidylinositol 4,5-bisphosphate 3-kinase catalytic subunit alpha isoform. Nature of the data set: Inhibition of PI3K […] H1047R mutant-mediated PKB phosphorylation at Ser473 in human HCT116 cells after 15 mins by immunoblot analysis. Format: cell-based, HCT-116. An outline of the steps: (§2)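 HCT-116 cells in MEM alpha with 10% FBS and penicillin/streptomycin, seeded, grown 1 day, then starved overnight serum-free. Inhibitor in DMSO (0.1% final) at varying concentrations for 15 min, then 500 nM insulin for 5 min. Lysates immunoblotted for phospho-PKB at Ser473 or Thr308.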
For orientation: A western blot detects proteins with antibodies after separation by electrophoresis.

The target is the same in data set [14]. Nature of the data set: Inhibition of PI3K […] H1047R mutant-mediated PKB phosphorylation at Thr308 in human HCT116 cells after 15 mins by immunoblot analysis. Format: cell-based, HCT-116. Put shortly: as §2
Data set [15] is described as follows: AUC (0 to infinity) in CD1 mouse at 10 mg/kg, ip. It counts as ADME, organism-based. Also noted: time infinity, dose 10 mg/kg, route intraperitoneal. Particulars: plasma. Put shortly:
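Age-matched specific pathogen-free male CD-1 mice; single 10 mg/kg i.p. dose in 5% DMSO, 45% PEG-400, 20% 2-hydroxypropyl-β-cyclodextrin, 30% water. Blood sampled at multiple times post-dose; plasma taken after centrifugation (10 min, 6000 rpm, 20 °C). Plasma analysed by LC-MS/MS; parameters from non-compartmental analysis.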

Data set [16] concerns SK-OV-3. The experiment in a line: Antitumor activity against human SKOV3 cells xenografted in nude NIH3 mouse assessed as tumor growth delay at 30 mg/kg, ip QD administered for 14 days relative to untreated control. It counts as functional. The note with it: SK-OV-3, ip, 336 h, route intraperitoneal, read-out: GI. Put shortly: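 Female NIH III nude mice (age-matched, SPF) inoculated s.c. with 5 × 10⁶ SK-OV-3 cells in PBS. Dosing from ~150 mm³ tumours, 30 mg/kg i.p. q.d. for 14 days in 7.5% DMSO/42.5% PEG-400/20% 2-hydroxypropyl-β-cyclodextrin/30% water; vehicle controls. Volume (L × w²) × π/6 three times weekly; bodyweight daily; culled above 20% weight loss; 1-way ANOVA, Holm–Sidak.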

T2 sequence (P42336 whole entry H1047R, canonical isoform): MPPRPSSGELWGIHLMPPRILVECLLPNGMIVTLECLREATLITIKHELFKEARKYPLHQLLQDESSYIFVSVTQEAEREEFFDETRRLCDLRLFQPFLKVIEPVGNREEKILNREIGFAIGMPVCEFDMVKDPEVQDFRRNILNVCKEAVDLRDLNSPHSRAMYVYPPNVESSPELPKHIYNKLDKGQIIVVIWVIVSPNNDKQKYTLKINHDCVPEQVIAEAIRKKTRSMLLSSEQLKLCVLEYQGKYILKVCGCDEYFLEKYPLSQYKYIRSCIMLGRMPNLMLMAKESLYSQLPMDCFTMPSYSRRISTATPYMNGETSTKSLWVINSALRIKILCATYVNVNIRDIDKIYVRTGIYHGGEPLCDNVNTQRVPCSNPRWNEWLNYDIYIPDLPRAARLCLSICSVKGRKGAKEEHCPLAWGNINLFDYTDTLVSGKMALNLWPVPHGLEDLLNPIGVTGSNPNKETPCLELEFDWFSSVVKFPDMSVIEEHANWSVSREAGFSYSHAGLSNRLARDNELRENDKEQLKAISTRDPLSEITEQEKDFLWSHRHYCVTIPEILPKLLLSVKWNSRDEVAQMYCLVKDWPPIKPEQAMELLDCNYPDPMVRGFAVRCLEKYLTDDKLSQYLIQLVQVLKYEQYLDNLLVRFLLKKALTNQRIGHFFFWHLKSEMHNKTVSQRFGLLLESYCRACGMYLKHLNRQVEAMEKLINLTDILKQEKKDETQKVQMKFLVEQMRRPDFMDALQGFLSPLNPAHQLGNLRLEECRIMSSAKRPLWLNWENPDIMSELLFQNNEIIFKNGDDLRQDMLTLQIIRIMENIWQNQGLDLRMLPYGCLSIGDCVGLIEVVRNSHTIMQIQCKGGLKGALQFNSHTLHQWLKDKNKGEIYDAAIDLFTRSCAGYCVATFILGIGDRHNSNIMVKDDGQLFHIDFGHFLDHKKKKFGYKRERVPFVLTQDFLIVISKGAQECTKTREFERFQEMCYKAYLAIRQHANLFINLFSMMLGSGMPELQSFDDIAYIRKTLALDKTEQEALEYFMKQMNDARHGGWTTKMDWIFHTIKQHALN
Misshapen-like kinase 1 (Homo sapiens), sequence (Q8N4C8 whole entry, looked up): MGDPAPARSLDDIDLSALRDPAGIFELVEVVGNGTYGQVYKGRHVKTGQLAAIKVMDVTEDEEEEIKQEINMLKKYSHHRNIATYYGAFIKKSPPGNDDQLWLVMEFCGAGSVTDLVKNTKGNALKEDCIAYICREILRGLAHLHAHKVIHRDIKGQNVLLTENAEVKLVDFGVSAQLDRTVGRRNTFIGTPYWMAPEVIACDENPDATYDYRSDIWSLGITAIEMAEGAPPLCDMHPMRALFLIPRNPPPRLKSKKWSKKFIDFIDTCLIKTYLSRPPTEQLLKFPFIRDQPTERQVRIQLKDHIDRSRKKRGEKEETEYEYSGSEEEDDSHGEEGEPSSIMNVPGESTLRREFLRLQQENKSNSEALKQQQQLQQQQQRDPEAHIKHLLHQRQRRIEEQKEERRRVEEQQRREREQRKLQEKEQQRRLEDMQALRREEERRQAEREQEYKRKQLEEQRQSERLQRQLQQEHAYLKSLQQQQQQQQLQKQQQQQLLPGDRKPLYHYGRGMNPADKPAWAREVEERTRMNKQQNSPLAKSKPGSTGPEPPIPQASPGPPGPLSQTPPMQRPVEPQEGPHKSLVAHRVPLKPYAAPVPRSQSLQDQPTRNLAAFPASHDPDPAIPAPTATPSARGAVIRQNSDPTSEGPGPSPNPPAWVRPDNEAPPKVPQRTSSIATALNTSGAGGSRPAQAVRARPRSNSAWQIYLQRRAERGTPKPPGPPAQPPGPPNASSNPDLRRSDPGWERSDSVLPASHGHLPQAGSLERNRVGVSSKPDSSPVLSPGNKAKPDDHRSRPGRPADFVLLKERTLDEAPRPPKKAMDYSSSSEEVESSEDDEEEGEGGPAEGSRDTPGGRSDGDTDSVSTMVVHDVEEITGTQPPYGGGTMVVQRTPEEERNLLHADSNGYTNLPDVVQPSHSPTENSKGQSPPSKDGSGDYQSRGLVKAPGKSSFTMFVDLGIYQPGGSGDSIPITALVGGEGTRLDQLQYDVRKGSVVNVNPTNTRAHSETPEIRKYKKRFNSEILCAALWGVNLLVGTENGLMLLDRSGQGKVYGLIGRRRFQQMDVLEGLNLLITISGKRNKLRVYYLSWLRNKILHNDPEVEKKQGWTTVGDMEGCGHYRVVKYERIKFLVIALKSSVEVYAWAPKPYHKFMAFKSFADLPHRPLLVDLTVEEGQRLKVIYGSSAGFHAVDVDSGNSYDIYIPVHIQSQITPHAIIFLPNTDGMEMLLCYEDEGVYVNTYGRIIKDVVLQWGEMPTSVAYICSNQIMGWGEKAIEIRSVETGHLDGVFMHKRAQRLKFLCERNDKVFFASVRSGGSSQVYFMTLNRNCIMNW
Ribosomal protein S6 kinase alpha-1 (Homo sapiens), sequence (Q15418 whole entry): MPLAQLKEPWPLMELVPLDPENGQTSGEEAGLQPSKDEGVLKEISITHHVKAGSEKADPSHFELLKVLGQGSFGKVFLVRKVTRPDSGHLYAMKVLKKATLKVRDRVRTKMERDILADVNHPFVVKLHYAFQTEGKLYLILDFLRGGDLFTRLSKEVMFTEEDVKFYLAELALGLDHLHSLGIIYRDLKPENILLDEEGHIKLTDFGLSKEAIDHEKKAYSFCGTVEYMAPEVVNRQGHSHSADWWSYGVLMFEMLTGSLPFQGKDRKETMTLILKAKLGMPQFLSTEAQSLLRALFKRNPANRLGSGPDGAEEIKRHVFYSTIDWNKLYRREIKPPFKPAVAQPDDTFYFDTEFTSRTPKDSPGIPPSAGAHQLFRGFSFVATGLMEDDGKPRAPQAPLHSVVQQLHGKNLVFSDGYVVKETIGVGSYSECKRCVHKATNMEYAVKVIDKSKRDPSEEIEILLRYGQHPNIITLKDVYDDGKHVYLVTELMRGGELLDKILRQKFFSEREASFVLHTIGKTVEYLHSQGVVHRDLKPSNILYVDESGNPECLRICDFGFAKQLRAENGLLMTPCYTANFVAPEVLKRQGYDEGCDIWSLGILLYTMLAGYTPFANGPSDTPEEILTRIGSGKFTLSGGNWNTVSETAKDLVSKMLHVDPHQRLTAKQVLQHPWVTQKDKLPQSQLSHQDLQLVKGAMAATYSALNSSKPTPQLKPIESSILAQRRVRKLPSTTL
Phosphatidylinositol 4,5-bisphosphate 3-kinase catalytic subunit alpha isoform (Homo sapiens, UniProt P42336, E545K), sequence (P42336 whole entry E545K, canonical isoform): as the sequence (P42336 whole entry H1047R, canonical isoform) above, with E545K, R1047H counted along it
Phosphatidylinositol 4,5-bisphosphate 3-kinase catalytic subunit alpha isoform (Homo sapiens, UniProt P42336), sequence (P42336 whole entry, canonical isoform): as the sequence (P42336 whole entry H1047R, canonical isoform) above, with R1047H counted along it
Mitogen-activated protein kinase 14 (Homo sapiens), sequence (Q16539 whole entry): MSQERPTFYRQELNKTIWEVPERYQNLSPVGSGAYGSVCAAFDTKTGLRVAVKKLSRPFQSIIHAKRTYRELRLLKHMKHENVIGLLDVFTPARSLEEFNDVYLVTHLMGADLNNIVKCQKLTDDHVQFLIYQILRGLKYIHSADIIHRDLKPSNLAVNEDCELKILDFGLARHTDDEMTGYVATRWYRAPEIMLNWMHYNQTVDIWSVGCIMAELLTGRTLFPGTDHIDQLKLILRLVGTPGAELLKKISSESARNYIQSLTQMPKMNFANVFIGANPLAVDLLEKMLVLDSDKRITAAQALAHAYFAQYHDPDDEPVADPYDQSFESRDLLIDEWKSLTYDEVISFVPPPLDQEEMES
Phosphatidylinositol 4,5-bisphosphate 3-kinase catalytic subunit gamma isoform, sequence (P48736 whole entry, canonical isoform): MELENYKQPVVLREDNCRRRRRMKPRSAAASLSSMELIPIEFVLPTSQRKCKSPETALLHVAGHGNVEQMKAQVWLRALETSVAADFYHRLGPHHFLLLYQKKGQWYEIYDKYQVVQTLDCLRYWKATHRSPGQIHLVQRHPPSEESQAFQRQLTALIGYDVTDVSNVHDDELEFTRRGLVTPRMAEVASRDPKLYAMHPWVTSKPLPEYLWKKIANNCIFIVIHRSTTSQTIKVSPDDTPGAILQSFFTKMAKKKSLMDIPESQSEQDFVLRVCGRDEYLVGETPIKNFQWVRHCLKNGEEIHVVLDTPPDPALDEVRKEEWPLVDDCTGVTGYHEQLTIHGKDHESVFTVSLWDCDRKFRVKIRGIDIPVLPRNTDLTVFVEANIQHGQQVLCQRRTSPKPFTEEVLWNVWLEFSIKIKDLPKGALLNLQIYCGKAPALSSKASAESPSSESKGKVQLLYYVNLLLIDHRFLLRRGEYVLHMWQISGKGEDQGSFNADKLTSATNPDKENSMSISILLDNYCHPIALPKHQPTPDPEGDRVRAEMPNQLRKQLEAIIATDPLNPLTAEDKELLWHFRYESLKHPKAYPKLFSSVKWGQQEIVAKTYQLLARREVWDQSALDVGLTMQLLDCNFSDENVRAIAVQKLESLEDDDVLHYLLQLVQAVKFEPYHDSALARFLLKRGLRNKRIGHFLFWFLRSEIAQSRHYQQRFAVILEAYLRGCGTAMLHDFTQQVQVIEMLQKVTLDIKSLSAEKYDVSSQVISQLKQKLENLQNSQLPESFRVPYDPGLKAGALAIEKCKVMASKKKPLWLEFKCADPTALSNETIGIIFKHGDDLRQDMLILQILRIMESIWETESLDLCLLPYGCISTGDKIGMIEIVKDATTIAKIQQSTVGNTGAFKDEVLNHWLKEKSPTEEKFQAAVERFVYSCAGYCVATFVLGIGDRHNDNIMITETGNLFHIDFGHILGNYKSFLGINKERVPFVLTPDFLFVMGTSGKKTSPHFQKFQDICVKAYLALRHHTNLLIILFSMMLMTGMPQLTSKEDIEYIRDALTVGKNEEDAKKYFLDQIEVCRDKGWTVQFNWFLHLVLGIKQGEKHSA

`Cc1ccc([N+](=O)[O-])cc1S(=O)(=O)N(CCO)/N=C/c1cnn2ccc(C#N)cc12`: the pIC50 is 8.89 in [1]; 7.27 in data set [2]; 6.85 in data set [3]; 9.10 in data set [4]; 9.10 in data set [5]; 9.52 in data set [6]. Besides, the pIC50 in data set [7] was 7.96; in data set [13], 7.09; in [14], 7.31. Moreover, the Activity in data set [8] turned out to be 59%; in data set [9], 18%; in data set [10], 5%; in data set [11], 16%; in data set [12] it was 2%. In [15], the area under the curve AUC(0-inf) worked out at 3.16 µM·h. Further, in data set [16], the inhibition in vivo at 30 mg/kg came out at 49.9%.

For orientation: pIC50 means the negative decadic logarithm of the IC50, by convention in mol/L. A word on the AUC(0-inf): it is total exposure, with the tail of the curve extrapolated. Read a low AUC(0-inf) as less exposure.
